Reference: ChEMBL document CHEMBL2401672, “2-[(3aR,4R,5S,7aS)-5-{(1S)-1-[3,5-bis(trifluoromethyl)phenyl]-2-hydroxyethoxy}-4-(2-methylphenyl)octahydro-2H-isoindol-2-yl]-1,3-oxazol-4(5H)-one: a potent human NK1 receptor antagonist with multiple clearance pathways” (J Med Chem, 2013)
The source made the active and inactive calls. The calls are words filed in the database; no cut-off is given here.

Assays:
[1] = system: Rhesus monkey; test: Ex vivo NK1 receptor occupancy in rhesus monkey brain assessed as concentration required for 90% occupancy at 67 nM plasma concentration by PET imaging analysis; type: functional, Macaca mulatta
[2] = Oral bioavailability in rat at 2 mg/kg; type: ADME, organism-based; conditions: in vivo
Summary of the method: (§1)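 Rat PK used 1 mg/kg iv and 2 mg/kg po, while dog and monkey received 0.5 mg/kg iv and 1 mg/kg po. Oral dosing was given as a solution, either in ethanol/PEG400/water (20:40:40, v/v/v) or in Inwittor 742/Tween 80, depending on the compound. Plasma CLp, Vdss, t1/2 and F% were derived from these studies.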

[3] = system: Rhesus monkey; test: Ex vivo NK1 receptor occupancy in rhesus monkey brain assessed as concentration required for 50% occupancy at 13 nM plasma concentration by PET imaging analysis; type: functional, Macaca mulatta
[4] = system: Gerbillinae; test: Antagonist activity at NK1 receptor in iv dosed gerbil brain assessed as inhibition of GR73632-induced foot tapping after 1 hr; type: functional, organism-based
Summary of the method: (§2)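 Gerbils received the antagonist iv 1 h before central administration of the NK1 agonist GR73632. Hind-foot tapping was scored. ID50 (mg/kg) was derived for blockade of tapping, and plasma and brain IC50 (nM) were derived from drug levels at 1 h […].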

[5] = system: Gerbillinae; test: Antagonist activity at NK1 receptor in iv dosed gerbil assessed as inhibition of GR73632-induced foot tapping after 1 hr; type: functional; conditions: read-out: ID50 (the source's name); summary of the method: as §2
[6] = system: Gerbillinae; test: Antagonist activity at NK1 receptor in iv dosed gerbil assessed as inhibition of GR73632-induced foot tapping; type: functional, organism-based; summary of the method: as §2
[7] = biological target: T1, Neuromedin-K receptor (Homo sapiens, UniProt P29371); test: Binding affinity to human NK3 receptor
T1 sequence (P29371 whole entry): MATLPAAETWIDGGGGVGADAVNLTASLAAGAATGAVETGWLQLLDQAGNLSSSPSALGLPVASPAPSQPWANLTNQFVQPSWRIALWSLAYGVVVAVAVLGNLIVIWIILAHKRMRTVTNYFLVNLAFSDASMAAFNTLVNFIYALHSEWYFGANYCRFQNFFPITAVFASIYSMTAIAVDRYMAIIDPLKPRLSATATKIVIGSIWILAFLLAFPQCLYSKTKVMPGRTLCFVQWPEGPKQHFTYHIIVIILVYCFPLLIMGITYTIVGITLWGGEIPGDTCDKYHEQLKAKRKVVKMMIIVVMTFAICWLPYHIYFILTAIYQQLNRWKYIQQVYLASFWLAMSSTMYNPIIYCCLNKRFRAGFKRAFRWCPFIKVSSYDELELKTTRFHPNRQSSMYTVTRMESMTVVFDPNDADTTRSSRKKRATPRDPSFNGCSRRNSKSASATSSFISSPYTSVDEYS

[8] = biological target: T2, Substance-K receptor (Homo sapiens, UniProt P21452); test: Binding affinity to human NK2 receptor
T2 sequence (P21452 whole entry): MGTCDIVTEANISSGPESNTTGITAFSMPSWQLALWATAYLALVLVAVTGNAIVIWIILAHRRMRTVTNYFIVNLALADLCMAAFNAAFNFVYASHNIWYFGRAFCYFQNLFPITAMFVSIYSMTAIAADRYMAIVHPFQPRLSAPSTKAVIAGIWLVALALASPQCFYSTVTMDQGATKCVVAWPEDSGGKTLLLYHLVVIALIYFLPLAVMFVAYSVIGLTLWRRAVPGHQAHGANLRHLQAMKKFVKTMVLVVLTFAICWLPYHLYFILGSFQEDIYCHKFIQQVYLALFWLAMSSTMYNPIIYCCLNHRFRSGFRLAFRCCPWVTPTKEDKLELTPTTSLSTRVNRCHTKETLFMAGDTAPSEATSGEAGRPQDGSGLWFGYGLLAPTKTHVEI

[9] = biological target: T3, Substance-P receptor (Homo sapiens, UniProt P25103); test: Antagonist activity at human NK1 receptor expressed in CHO cells assessed as IP1 generation measured as remaining substance P response at 100 nM
[10] = biological target: T4, Nuclear receptor subfamily 1 group I member 2 (Homo sapiens, UniProt O75469); test: Agonist activity at human PXR at 3.4 uM relative to rifampicin
T4 sequence (O75469 whole entry): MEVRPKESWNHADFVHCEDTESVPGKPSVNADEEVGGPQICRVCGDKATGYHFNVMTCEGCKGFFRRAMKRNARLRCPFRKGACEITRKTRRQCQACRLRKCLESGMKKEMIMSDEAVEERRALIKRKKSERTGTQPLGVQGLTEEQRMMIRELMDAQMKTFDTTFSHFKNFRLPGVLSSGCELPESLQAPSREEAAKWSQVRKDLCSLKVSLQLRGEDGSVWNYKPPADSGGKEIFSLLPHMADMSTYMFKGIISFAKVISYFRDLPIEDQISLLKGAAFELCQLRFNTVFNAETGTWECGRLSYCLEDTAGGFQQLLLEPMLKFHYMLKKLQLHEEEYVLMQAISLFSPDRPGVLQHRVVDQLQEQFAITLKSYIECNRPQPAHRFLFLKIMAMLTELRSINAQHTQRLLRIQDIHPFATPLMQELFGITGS
Summary of the method: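 PXR agonism was measured in human hepatocytes with test compound at 3.4 μM, and the response was expressed as % relative to rifampicin.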

[11] = biological target: Cytochrome P450 2C9 (Homo sapiens, UniProt P11712); test: Inhibition of human CYP2C9; type: ADME
[12] = biological target: Cytochrome P450 2D6 (Homo sapiens, UniProt P10635); test: Inhibition of human CYP2D6; type: ADME
[13] = biological target: Cytochrome P450 3A4 (Homo sapiens, UniProt P08684); test: Inhibition of human CYP3A4; type: ADME
[14] = biological target: T5, Cytochrome P450 2C8 (Homo sapiens, UniProt P10632); test: Inhibition of human CYP2C8; type: ADME
T5 sequence (P10632 whole entry): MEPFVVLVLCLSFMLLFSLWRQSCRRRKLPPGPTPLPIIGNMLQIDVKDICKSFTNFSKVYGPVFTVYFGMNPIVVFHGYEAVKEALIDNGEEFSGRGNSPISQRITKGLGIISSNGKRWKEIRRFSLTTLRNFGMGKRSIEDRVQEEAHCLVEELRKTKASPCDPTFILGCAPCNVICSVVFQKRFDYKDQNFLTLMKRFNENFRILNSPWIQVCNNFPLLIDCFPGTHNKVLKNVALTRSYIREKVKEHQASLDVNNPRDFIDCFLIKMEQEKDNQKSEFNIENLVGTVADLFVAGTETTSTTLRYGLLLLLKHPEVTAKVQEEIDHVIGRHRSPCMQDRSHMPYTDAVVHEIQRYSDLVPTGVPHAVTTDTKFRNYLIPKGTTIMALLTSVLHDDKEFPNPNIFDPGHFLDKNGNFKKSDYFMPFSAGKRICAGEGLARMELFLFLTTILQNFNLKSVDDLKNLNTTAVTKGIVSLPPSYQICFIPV

[15] = Metabolic stability in human hepatocytes assessed as compound remaining at 1 uM after 24 hrs; type: ADME, cell-based, Hepatocyte; conditions: read-out: Stability
Summary of the method: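 Tritium-labelled compound at 1 μM was incubated with cultured human hepatocytes (300 000 cells per incubation) for 24 h, followed by metabolite profiling.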

[16] = Oral bioavailability in dog 1 mg/kg; type: ADME, organism-based, Canis lupus familiaris; conditions: in vivo; summary of the method: as §1
[17] = Oral bioavailability in monkey 1 mg/kg; type: ADME, organism-based, Macaca mulatta; conditions: rhesus monkey, in vivo; summary of the method: as §1
[18] = Half life in dog at 0.5 mg/kg, iv and 1 mg/kg, po; type: ADME, organism-based, Canis lupus familiaris; conditions: in vivo; summary of the method: as §1
[19] = Half life in monkey at 0.5 mg/kg, iv and 1 mg/kg, po; type: ADME, organism-based, Macaca mulatta; conditions: rhesus monkey, in vivo; summary of the method: as §1
[20] = Half life in rat at 1 mg/kg, iv and 2 mg/kg, po; type: ADME, organism-based; conditions: in vivo; summary of the method: as §1
[21] = Volume of distribution at steady state in monkey at 0.5 mg/kg, iv and 1 mg/kg, po; type: ADME, organism-based, Macaca mulatta; conditions: rhesus monkey, in vivo, read-out: Vdss; summary of the method: as §1
[22] = Volume of distribution at steady state in rat at 1 mg/kg, iv and 2 mg/kg, po; type: ADME, organism-based; conditions: in vivo, read-out: Vdss; summary of the method: as §1
[23] = Volume of distribution at steady state in dog at 0.5 mg/kg, iv and 1 mg/kg, po; type: ADME, organism-based, Canis lupus familiaris; conditions: in vivo, read-out: Vdss; summary of the method: as §1
[24] = Plasma clearance in monkey at 0.5 mg/kg, iv and 1 mg/kg, po; type: ADME, organism-based, Macaca mulatta; conditions: rhesus monkey; summary of the method: as §1
[25] = Plasma clearance in rat at 1 mg/kg, iv and 2 mg/kg, po; type: ADME, organism-based; summary of the method: as §1
[26] = Plasma clearance in dog at 0.5 mg/kg, iv and 1 mg/kg, po; type: ADME, organism-based, Canis lupus familiaris; summary of the method: as §1
[27] = system: Gerbillinae; test: Antagonist activity at NK1 receptor in iv dosed gerbil plasma assessed as inhibition of GR73632-induced foot tapping after 1 hr; type: functional, organism-based; summary of the method: as §2
[28] = biological target: T3, Substance-P receptor; test: Displacement of [125I]substance P from human NK1 receptor expressed in CHO cells in presence of human serum; type: cell-based
Summary of the method: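 Inhibition of [¹²⁵I]substance P binding to human NK1 receptor in vitro, with 50% human serum added to the binding medium; IC₅₀ (nM) derived.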

T3 sequence (P25103 whole entry): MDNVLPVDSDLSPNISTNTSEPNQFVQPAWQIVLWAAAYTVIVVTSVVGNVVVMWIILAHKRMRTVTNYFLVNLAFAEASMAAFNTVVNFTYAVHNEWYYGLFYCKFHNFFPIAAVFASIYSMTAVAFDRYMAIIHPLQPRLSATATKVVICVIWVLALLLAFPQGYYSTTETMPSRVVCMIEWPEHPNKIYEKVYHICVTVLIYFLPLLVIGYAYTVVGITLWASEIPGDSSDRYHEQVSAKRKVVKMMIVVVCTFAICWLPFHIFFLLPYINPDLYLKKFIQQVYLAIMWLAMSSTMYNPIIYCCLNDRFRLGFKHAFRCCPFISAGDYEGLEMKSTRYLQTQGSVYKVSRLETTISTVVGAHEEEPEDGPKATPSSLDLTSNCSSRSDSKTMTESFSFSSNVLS
Sequence of Cytochrome P450 3A4 (P08684 whole entry): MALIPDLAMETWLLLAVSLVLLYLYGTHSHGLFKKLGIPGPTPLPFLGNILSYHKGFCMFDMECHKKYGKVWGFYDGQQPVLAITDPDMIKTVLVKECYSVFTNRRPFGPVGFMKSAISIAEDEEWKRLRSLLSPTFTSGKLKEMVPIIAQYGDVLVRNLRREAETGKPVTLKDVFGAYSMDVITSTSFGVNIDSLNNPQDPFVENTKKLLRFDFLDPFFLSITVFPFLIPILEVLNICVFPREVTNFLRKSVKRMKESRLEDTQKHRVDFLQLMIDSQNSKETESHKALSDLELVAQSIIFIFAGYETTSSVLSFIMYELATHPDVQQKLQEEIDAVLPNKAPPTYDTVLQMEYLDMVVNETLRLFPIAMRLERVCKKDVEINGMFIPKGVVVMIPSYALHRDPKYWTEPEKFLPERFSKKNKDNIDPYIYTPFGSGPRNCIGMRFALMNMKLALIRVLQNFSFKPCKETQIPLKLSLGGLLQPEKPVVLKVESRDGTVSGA
Sequence of Cytochrome P450 2D6 (P10635 whole entry): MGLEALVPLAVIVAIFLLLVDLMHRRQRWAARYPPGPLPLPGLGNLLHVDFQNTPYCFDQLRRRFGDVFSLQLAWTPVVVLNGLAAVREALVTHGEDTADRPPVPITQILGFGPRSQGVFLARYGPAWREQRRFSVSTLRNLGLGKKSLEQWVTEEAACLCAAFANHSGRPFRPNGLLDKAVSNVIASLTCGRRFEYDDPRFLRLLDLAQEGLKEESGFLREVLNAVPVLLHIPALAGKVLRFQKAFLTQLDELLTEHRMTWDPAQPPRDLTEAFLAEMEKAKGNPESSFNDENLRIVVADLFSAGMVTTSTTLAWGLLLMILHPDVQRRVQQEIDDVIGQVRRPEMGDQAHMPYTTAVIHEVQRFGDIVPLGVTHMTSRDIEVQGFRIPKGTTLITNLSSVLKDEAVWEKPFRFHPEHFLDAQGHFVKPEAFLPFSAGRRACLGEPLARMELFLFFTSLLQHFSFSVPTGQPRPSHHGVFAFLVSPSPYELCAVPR
Sequence of Cytochrome P450 2C9 (P11712 whole entry): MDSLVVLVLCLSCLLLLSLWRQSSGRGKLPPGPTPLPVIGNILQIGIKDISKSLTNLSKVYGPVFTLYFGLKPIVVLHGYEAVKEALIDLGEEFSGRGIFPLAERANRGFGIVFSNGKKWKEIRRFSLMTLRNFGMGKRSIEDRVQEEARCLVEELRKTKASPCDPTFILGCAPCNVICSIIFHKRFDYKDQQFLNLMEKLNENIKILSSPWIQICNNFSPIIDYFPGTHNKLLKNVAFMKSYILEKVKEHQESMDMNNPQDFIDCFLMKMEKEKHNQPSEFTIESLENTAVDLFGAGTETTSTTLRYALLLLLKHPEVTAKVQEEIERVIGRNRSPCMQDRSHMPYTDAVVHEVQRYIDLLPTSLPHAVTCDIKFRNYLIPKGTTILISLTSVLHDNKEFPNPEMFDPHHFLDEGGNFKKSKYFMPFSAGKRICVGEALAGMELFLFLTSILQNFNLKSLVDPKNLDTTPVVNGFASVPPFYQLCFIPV

C[C@@H](O[C@H]1CC[C@@H]2CN(C3=CC(=O)CC3)C[C@H]2[C@@H]1c1ccc(F)cc1)c1cc(C(F)(F)F)cc(C(F)(F)F)c1 [SERLOPITANT]
Occ90 [1]: 67 nM | bioavailability [2]: 40% | Occ50 [3]: 9 nM | IC50 [4]: 7.7 nM | ED50 [5]: 0.08 mg/kg | inhibition [6]: Active | IC50 [7]: 2400 nM | IC50 [8]: 2400 nM | residual activity [9]: 5%

Cc1ccccc1[C@H]1[C@@H]2CN(C3=NC(=O)CO3)C[C@H]2CC[C@@H]1O[C@H](CO)c1cc(C(F)(F)F)cc(C(F)(F)F)c1
Occ90 [1]: 22 nM | Activity [10]: 14% | IC50 [11]: 41000 nM | IC50 [12]: 61000 nM | IC50 [13]: 15000 nM | IC50 [14]: 21000 nM | remaining at 24 h, 1 µM [15]: 68% | bioavailability [16]: 38% | bioavailability [17]: 66% | bioavailability [2]: 92% | half-life [18]: 11 h | half-life [19]: 13 h | half-life [20]: 4.7 h | Vd [21]: 5.7 L/kg | Vd [22]: 3.1 L/kg | Vd [23]: 1.2 L/kg | clearance [24]: 8 mL/min/kg | clearance [25]: 7.5 mL/min/kg | clearance [26]: 1.4 mL/min/kg | Occ50 [3]: 13 nM | IC50 [4]: 8 nM | IC50 [27]: 5 nM | ED50 [5]: 0.03 mg/kg | inhibition [6]: Active | IC50 [7]: 2500 nM | IC50 [8]: 7200 nM | IC50 [28]: 0.75 nM | residual activity [9]: 3%
